Results on 26 compounds are retold here after ChEMBL document CHEMBL4145521, “Regioselective synthesis of 3,4-diaryl-5-unsubstituted isoxazoles, analogues of natural cytostatic combretastatin A4” (Eur J Med Chem, 2018).

Data set [1] relates to Paracentrotus lividus. Put plainly: Antimitotic activity against Paracentrotus lividus embryo assessed as cleavage arrest measured at 5.5 hrs post fertilization by light microscopy. The data set is classed as functional. An outline of the steps:
(§1)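 Sea urchin eggs were fertilized with diluted sperm and cultured at room temperature in filtered seawater with paddle agitation (60 rpm), at up to 2000 embryos/mL. The effective threshold concentration causing cleavage alteration, death before hatching or full mitotic arrest was scored in duplicate.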

For data set [2], the system named is Paracentrotus lividus. Put plainly: Antimitotic activity against Paracentrotus lividus embryo assessed as embryo spinning after 15 mins to 20 hrs by light microscopy. The data set is classed as functional. An outline of the steps:
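Free-swimming blastulae from the same culture were used just after hatching (8–10 h post-fertilization). They were kept in filtered seawater at room temperature and exposed to 2-fold decreasing concentrations. Spinning at the well bottom instead of forward swimming was monitored from 15 min to 20 h under light microscopy. The effective threshold concentration was recorded from duplicates.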

The subject of data set [3] is Paracentrotus lividus. Nature of the data set: Antimitotic activity against Paracentrotus lividus embryo assessed as cleavage alteration measured at 2.5 hrs post fertilization by light microscopy. The data set is classed as functional. An outline of the steps: as §1
The subject of data set [4] is Paracentrotus lividus. Nature of the data set: Toxicity in Paracentrotus lividus embryo assessed as embryo destruction at 2 to 4 uM by light microscopy. Type of data set: organism-based. The conditions noted are these: in vivo.
In data set [5] the test system is Paracentrotus lividus. Put plainly: Toxicity in Paracentrotus lividus embryo assessed as embryo death at 2 to 4 uM by light microscopy. Type of data set: organism-based. The conditions noted are these: in vivo.

For the compound `COc1ccc(/C=C\c2cc(OC)c(OC)c(OC)c2)cc1O` [COMBRETASTATIN A4], the EC in data set [1] amounted to 0.01 µM; in data set [2], 0.05 µM; in data set [3] it was 0.002 µM.

With `CCOC(=O)C1O[N+]([O-])=C(c2ccc(OC)cc2)C1c1ccc([N+](=O)[O-])cc1` (centres undefined), the EC in data set [1], in data set [2] and in data set [3] was over 4 µM each time.

With `COc1cc(-c2conc2-c2ccccc2)cc(OC)c1OC`, the EC was over 4 µM in data set [1], over 4 µM in data set [2] and 4 µM in data set [3].

In the case of `COc1cc(/C=C(/c2ccccc2)[N+](=O)[O-])c(OC)c2c1OCO2`, the EC turned out to be 4 µM in data set [1], 1 µM in data set [2] and 2 µM in data set [3]. In addition, the Activity entry in data set [4] and in data set [5] was “Toxic” each time.

For `CCOC(=O)C1O[N+]([O-])=C(c2ccc(OC)cc2)C1c1cc(OC)cc(OC)c1` (centres undefined), the EC in data set [1], in data set [2] and in data set [3] was over 4 µM throughout.

`COc1ccc(-c2noc(C(=O)O)c2-c2cccc(OC)c2)cc1`: the EC in data set [1], in data set [2] and in data set [3] was over 4 µM in each case.

For the compound `COc1ccc(/C=C(/c2ccccc2)[N+](=O)[O-])cc1`, the EC in data set [1] came out at 4 µM; in data set [2], 4 µM; in data set [3], 2 µM.

For the compound `COc1ccc(-c2conc2-c2ccccc2)cc1`, the EC in data set [1] was found to be 0.05 µM; in data set [2], 0.1 µM; in data set [3], 0.005 µM.

Regarding `COc1ccc(/C(=C/c2cnn(C)c2)[N+](=O)[O-])cc1`, the EC in data set [1] is over 4 µM; in data set [2], over 4 µM; in data set [3], 2 µM.

As for `COc1ccc(/C(=C/c2cccs2)[N+](=O)[O-])cc1`, the values for the EC in data set [1], in data set [2] and in data set [3] were 2 µM, 2 µM and 0.2 µM, respectively. Besides, the Activity result in data set [4] and in data set [5] was “Toxic” throughout.

Take `COc1ccc(-c2nocc2-c2ccc(Cl)cc2)cc1`: the EC in data set [1], in data set [2] and in data set [3] was over 4 µM each time.

Consider `COc1ccc(-c2noc(C(=O)O)c2-c2cc(OC)cc(OC)c2)cc1`, for which the EC was over 40 µM in data set [1], over 40 µM in data set [2] and 20 µM in data set [3].

`COc1cc(-c2conc2-c2ccccc2)c(OC)c2c1OCO2`: the values for the EC in data set [1], in data set [2] and in data set [3] were over 4 µM, over 4 µM and 2 µM, respectively.

Turning to `COc1ccc(-c2noc(C(=O)O)c2-c2cc(OC)c(OC)c(OC)c2)cc1`, the EC is 2 µM in data set [1], over 5 µM in data set [2] and 0.2 µM in data set [3].

As for `CCOC(=O)C1O[N+]([O-])=C(c2ccc(OC)cc2)C1c1cccc(OC)c1` (centres undefined), the EC was over 4 µM in data set [1], over 4 µM in data set [2] and 4 µM in data set [3].

With `COc1ccc(/C(=C/c2cc(OC)c(OC)c(OC)c2)[N+](=O)[O-])cc1`, the EC in data set [1] is 4 µM; in data set [2], over 4 µM; in data set [3] it was 1 µM. Further, the Activity entry in data set [4] and in data set [5] was “Toxic” throughout.

With `CCOC(=O)C1O[N+]([O-])=C(c2ccc(OC)cc2)C1c1ccc(Cl)cc1` (centres undefined), the EC in data set [1], in data set [2] and in data set [3] was over 4 µM each time.

For the compound `COc1cc(-c2c(-c3ccccc3)noc2C(=O)O)c(OC)c2c1OCO2`, the EC in data set [1], in data set [2] and in data set [3] was over 4 µM throughout.

Consider `COc1ccc(-c2nocc2-c2cnn(C)c2)cc1`, for which the EC in data set [1], in data set [2] and in data set [3] was over 4 µM in each case.

Turning to `CCOC(=O)C1O[N+]([O-])=C(c2ccc(OC)cc2)C1c1cc(OC)c(OC)c(OC)c1` (centres undefined), the EC in data set [1], in data set [2] and in data set [3] was over 4 µM each time.

For `COc1ccc(-c2nocc2-c2cc(OC)cc(OC)c2)cc1`, the EC was 2 µM in data set [1], over 10 µM in data set [2] and 0.2 µM in data set [3].

`COc1ccc(-c2noc(C(=O)O)c2-c2ccc(Cl)cc2)cc1`: the EC in data set [1], in data set [2] and in data set [3] was over 4 µM throughout.

`COc1ccc(-c2nocc2-c2cccs2)cc1`: the EC is over 4 µM in data set [1], over 4 µM in data set [2] and 0.5 µM in data set [3].

`CCOC(=O)C1O[N+]([O-])=C(c2ccccc2)C1c1cc(OC)c2c(c1OC)OCO2` (centres undefined): the EC in data set [1], in data set [2] and in data set [3] was over 4 µM throughout.

On to `COc1ccc(-c2nocc2-c2ccc([N+](=O)[O-])cc2)cc1`, for which the EC in data set [1], in data set [2] and in data set [3] was over 4 µM each time.

In the case of `COc1ccc(-c2nocc2-c2cccc(OC)c2)cc1`, the EC in data set [1] was 4 µM; in data set [2], over 10 µM; in data set [3], 0.52 µM.
